The target of assay [1] is T1, Mu-type opioid receptor (Homo sapiens, UniProt P35372). Particulars: CHO.
Assay [2] concerns the target T1, Mu-type opioid receptor. Nature of the assay: biochemical. It is filed as cell-based, CHO.
Assay [3] addresses Delta-type opioid receptor (Homo sapiens, UniProt P41143). Put plainly: Displacement of [3H]DADLE from human recombinant delta opioid receptor expressed in CHO cells. In kind it is cell-based. Summed up:
(§1)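 Stably transfected CHO cells (hDOR-CHO for [3H]DADLE, hKOR-CHO for [3H]U69,593) grown in DMEM with 10% FBS and G-418 (0.10-0.2 mg/mL) under 5% CO2 at 37 °C. Monolayers harvested and frozen at −80 °C before membrane use; n=3.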
(Loss of bound radioactivity is the signal in a displacement assay; it reports binding, not function.)

Assay [4] has as its target Kappa-type opioid receptor (Homo sapiens, UniProt P41145). Nature of the assay: Displacement of [3H]U69593 from human recombinant kappa opioid receptor expressed in CHO cells. In kind it is cell-based. The procedure, abridged: as §1
Assay [5] concerns the target T1, Mu-type opioid receptor. Nature of the assay: Agonist activity at human recombinant mu opioid receptor expressed in CHO cells assessed as stimulation of [35S]GTPgammaS binding after 3 hrs by liquid scintillation counting relative to DAMGO. In kind it is functional, cell-based. Summed up: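 Same [35S]GTPγS membrane assay in hMOR-CHO: 50 pM radioligand, 10 μM GDP, 3 h at 25 °C, GF/B filtration, scintillation counting.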
In general terms: Binding of GTPγS marks nucleotide exchange on a G protein.

Assay [6] addresses T1, Mu-type opioid receptor. Nature of the assay: Agonist activity at human recombinant mu opioid receptor expressed in CHO cells assessed as stimulation of [35S]GTPgammaS binding after 3 hrs by liquid scintillation counting. It is filed as functional, cell-based. Summed up:
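hMOR-CHO membranes (50 μg protein) grown in DMEM/F-12 with 10% FBS and G-418. Incubated 3 h at 25 °C with 50 pM [35S]GTPγS in 50 mM Tris-HCl pH 7.4, 100 mM NaCl, 10 mM MgCl2, 1 mM EDTA, 1 mM DTT, 10 μM GDP and 0.1% BSA. Nonspecific binding defined with 40 μM GTPγS. Bound label separated on GF/B filters and scintillation counted; n=3.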

This note sets out measurements from ChEMBL document CHEMBL1154776, “Probes for narcotic receptor mediated phenomena. 39. Enantiomeric N-substituted benzofuro[2,3-c]pyridin-6-ols: synthesis and topological relationship to oxide-bridged phenylmorphans” (J Med Chem, 2009).

Usually pKi stands for the negative decadic logarithm of the Ki, by convention in mol/L. The Emax is the greatest response seen or fitted, relative to the assay's reference.

pKi: −log10 of the molar value.

T1 sequence (P35372 whole entry): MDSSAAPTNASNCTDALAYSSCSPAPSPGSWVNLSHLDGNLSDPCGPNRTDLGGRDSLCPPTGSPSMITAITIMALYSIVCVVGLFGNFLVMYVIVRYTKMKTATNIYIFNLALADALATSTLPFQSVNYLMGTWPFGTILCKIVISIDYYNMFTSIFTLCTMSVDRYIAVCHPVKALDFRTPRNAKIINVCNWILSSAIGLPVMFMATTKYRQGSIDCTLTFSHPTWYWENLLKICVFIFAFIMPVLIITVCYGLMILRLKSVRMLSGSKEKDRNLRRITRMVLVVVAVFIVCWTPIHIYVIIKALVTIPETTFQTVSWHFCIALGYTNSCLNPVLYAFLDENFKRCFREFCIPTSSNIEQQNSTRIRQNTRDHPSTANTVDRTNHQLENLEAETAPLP
Chain of Delta-type opioid receptor (P41143 whole entry): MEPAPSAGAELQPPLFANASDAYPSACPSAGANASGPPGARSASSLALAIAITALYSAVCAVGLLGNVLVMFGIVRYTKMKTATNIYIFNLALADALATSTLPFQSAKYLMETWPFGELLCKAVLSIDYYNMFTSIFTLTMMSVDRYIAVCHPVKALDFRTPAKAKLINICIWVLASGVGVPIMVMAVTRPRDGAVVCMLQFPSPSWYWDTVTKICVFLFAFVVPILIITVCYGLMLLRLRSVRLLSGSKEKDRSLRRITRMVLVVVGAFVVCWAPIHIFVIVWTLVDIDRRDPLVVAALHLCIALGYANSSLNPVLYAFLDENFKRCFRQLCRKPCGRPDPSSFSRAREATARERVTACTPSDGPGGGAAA
Chain of Kappa-type opioid receptor (P41145 whole entry): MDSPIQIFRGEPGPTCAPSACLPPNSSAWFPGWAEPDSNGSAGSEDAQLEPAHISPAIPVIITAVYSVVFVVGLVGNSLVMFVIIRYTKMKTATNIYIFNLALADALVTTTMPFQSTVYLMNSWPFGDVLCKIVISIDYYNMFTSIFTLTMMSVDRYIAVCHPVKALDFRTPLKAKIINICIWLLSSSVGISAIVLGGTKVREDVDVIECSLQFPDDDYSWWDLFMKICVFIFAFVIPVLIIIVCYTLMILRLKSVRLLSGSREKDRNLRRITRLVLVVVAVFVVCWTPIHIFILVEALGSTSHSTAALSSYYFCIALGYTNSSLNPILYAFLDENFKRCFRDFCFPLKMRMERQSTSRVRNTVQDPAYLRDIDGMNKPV

The compound `CC[C@@]12CCNC[C@@H]1Oc1ccc(O)cc12` displayed a Ke in assay [1] of 95 nM. In assay [2], this compound had a negative logarithm of the Ki (pKi) of 7.32.
For `CC[C@@]12CCN(C[C@@H](O)c3ccccc3)C[C@@H]1Oc1ccc(O)cc12`, the pKi in assay [3] was 6.35; in assay [4], 6.38; in assay [2] it was 8.03.
In the case of `CC[C@]12CCN(C[C@H](O)c3ccccc3)C[C@H]1Oc1ccc(O)cc12`, the pKi is 5.51 in assay [3], 5.02 in assay [4] and 5.88 in assay [2]. The Emax in assay [5] turned out to be 36%.
Consider `CC[C@]12CCNC[C@H]1Oc1ccc(O)cc12`, for which the ED50 in assay [6] turned out to be 0.15 µM. Besides, the Emax in assay [5] came out at 97%. Moreover, in assay [2], the pKi was 5.46.
With `CC[C@]12CCN(C)C[C@H]1Oc1ccc(O)cc12`, the pKi in assay [3] was 5.37; in assay [2] it was 5.88. Further, the ED50 in assay [6] came out at 0.241 µM. In addition, the maximal response (Emax) in assay [5] came out at 45%.
As for `CC[C@@]12CCN(C[C@H](O)c3ccccc3)C[C@@H]1Oc1ccc(O)cc12`, the figures for the pKi in assay [3], in assay [4] and in assay [2] were 6.09, 5.96 and 7.10, respectively.
`CC[C@@]12CCN(C)C[C@@H]1Oc1ccc(O)cc12`: the pKi in assay [3] was 5.87; in assay [4], 6.35; in assay [2] it was 7.80.
Regarding `CC[C@]12CCN(CCc3ccccc3)C[C@H]1Oc1ccc(O)cc12`, the pKi was 5.57 in assay [3], 5.63 in assay [4] and 6.70 in assay [2]. Besides, the ED50 in assay [6] is 0.024 µM. In addition, the Emax in assay [5] was found to be 84%.
Regarding `CC[C@]12CCN(C[C@@H](O)c3ccccc3)C[C@H]1Oc1ccc(O)cc12`, the pKi is 5.60 in assay [3] and 6.22 in assay [2]. For the same compound, in assay [5], the Emax was found to be 100%.
